How the values were obtained:
IL1β = experiment: qRT-PCR of inflammatory markers in cortical tissue; format: in vivo, mouse; settings: APP^Lond/Swe+ mice, dose-response cohort
Sig2R = settings: read-out: Ki Sig2R; ref Sahn et al. 2016; cited from earlier work
[1] = tested on: Thy1-hAPP^Lond/Swe+ mice and WT littermates; format: in vivo, mouse
Outline: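 APPLond/Swe+ and WT littermates, single-housed on a reverse light cycle, balanced for body weight and pre-dose locomotor activity. Dosing was 10 mg/kg SC once daily in late afternoon for 64 days, started at 4.5 months of age. Activity chamber was run first in the behavioural battery, during the active cycle. After behavioural testing, blood and organs were collected at sacrifice for blood chemistry and histopathology.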

[2] = target: CNS-relevant targets, including opioid, adrenergic, nACR, mAChR, and NMDA receptors, neurotransmitter transporters and ion channels; experiment: Off-target binding, CNS-relevant targets; settings: read-out: off-target affinity Ki; most CNS-relevant targets; Supplemental table 2
[3] = tested on: Thy1-hAPP^Lond/Swe+ mice and WT littermates; experiment: Morris Water Maze; format: in vivo, mouse
Outline: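 Dose-response cohort: APPLond/Swe+ and WT littermates aged 6.7 months, given 3, 10 or 30 mg/kg SC daily for 60 days (n=4–5 per group). MWM started after 35 days of dosing, with hidden-platform learning followed by reversal-learning hidden-platform trials. Mice floating extensively or unable to swim were excluded. Analysis used repeated-measures ANOVA with Dunnett's or one-way ANOVA with Fisher's LSD; mean ±SEM.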

synaptophysin, iba1 = experiment: Synaptophysin and iba1 immunohistochemistry in brain; format: in vivo, mouse
Outline: (§1)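 After behavioural testing at the end of chronic daily SC dosing, APPLond/Swe+ and WT mice were perfused with PBS and brains collected. Brains were bisected sagittally: one half was frozen at −80°C, and the other was fixed overnight in 4% formalin, then kept at 4°C in 30% sucrose until processing.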

PK study in mice = format: in vivo, C57Bl/6J mice; settings: mouse; for bioavailability: AUC(0-3h) vs intravenous
[4] = tested on: Thy1-hAPP^Lond/Swe+ mice and WT littermates; experiment: Sociability / social discrimination test; format: in vivo, mouse; settings: for sociability test: preference mouse cup vs empty cup: 10 mg/kg/d SC, after 35 days of dosing
Outline: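 APPLond/Swe+ and WT littermates dosed SC daily in late afternoon; on test days, dosing followed testing. Chronic study: 10 mg/kg for 64 days from 4.5 months; sociability measured as exploration of a cup holding a C57Bl/6 mouse vs an empty cup. Dose-response study: 3, 10 or 30 mg/kg from 6.7 months; social discrimination of novel vs familiar mouse after 30 days of dosing, by t-test.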

[5] = tested on: Thy1-hAPP^Lond/Swe+ mice and WT littermates; experiment: Y-maze test; format: in vivo, mouse
Outline: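 Y-maze spontaneous alternation and total arm entries in APPLond/Swe+ and WT littermates dosed SC daily, tested during the active cycle in balanced morning and afternoon sessions. Chronic study: 10 mg/kg, tested after 50 days of dosing. Dose-response study: 3, 10 or 30 mg/kg for 60 days. Alternation was compared with a 50% theoretical mean by one-sample t-test; mean ±SEM.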

[6] = tested on: human SK-N-SH neuroblastoma cells; experiment: Intracellular calcium assay; format: cell-based; settings: for calcium response: compound alone
Aβ = Aβ pathology; format: in vivo, mouse; settings: APP^Lond/Swe+ mice, 10 mg/kg/d chronic
Outline: as §1

[7] = tested on: transgenic SC_APP C. elegans; experiment: C. elegans neurotoxicity assay; format: in vivo
[8] = tested on: neural progenitor cells derived from adult rat brain; settings: ref Liu et al. 2009; cited from earlier work
microglia = settings: induced by fragments of amyloid beta; ref Behensky et al. 2013; cited from earlier work

CN1CCN(c2ccc3c(c2)[C@H]2C[C@@H]3CCN2C(=O)OCc2ccccc2)CC1 [SAS-0132]
IL1β mRNA expression (IL1β): decreased the expression of the inflammatory cytokine IL1β | Ki (Sig2R): 90 nM | blood chemistry and histopathology ([1]; WT mice, 10 mg/kg/d for 64 days, Supplemental tables 3-4): no signs of SAS- 0132 induced toxicity | locomotor activity in activity chamber vs vehicle ([1]; after 24 days of treatment): not significantly different | general health of treated animals ([1]; both chronic daily dosing studies, 3-30 mg/kg/d, 60-64 days): remained healthy and exhibited no detectable abnormalities | Ki [2]: 500 to 10000 nM | MWM hidden platform learning phase ([3]; APP^Lond/Swe+ mice): had no effect on the cognitive functions | MWM reversal learning trials ([3]; APP^Lond/Swe+ mice): no significant effects of SAS-0132 treatment | MWM reversal learning probe trial: target quadrant preference ([3]; APP^Lond/Swe+ mice, 10 mg/kg): showed target quadrant preference | MWM reversal learning: escape latency vs vehicle ([3]; APP^Lond/Swe+ mice, 3 and 10 mg/kg): non-significant decreased escape latency | MWM probe trial: target quadrant preference ([3]; WT mice, 3 mg/kg): showed a clear preference for the target quadrant | MWM reversal probe trial: target quadrant preference ([3]; WT mice, 3 mg/kg): all WT groups showed target quadrant preference with the exception of the 3 mg/kg dose group | MWM hidden platform learning: escape latency ([3]; WT mice, 3 and 30 mg/kg, started after 35 days of dosing): found the escape platform faster than the vehicle-treated WT mice | MWM reversal learning day 2: escape latency ([3]; WT mice, 10 and 30 mg/kg): found the escape platform faster than WT mice treated with vehicle | MWM reversal learning probe trial: target quadrant preference ([3]; WT mice, 10 and 30 mg/kg): demonstrated recall and showed target quadrant preference | synaptophysin immunoreactivity, CA3 (synapse loss) (synaptophysin, iba1; APP^Lond/Swe+ mice, 10 mg/kg/d chronic): did not alter the extent of synapse loss | iba1 immunoreactivity (synaptophysin, iba1; WT or APP^Lond/Swe+ mice, chronic daily dosing study): no drug-related effects | plasma levels (PK study in mice; 10 mg/kg IV, SC and PO, up to 3 h post-administration): Detectable levels | bioavailability (PK study in mice; 10 mg/kg oral): 7% | brain concentration (PK study in mice; 10 mg/kg subcutaneous, 3 h post-administration): 3.8 µM | bioavailability (PK study in mice; 10 mg/kg subcutaneous): 45% | concentration in brain homogenates (PK study in mice; 24 h after single 10 mg/kg subcutaneous injection): 1.6 ng/g | sociability test: preference mouse cup vs empty cup ([4]; APP^Lond/Swe+ mice, p < 0.05): showed a distinct preference for the cup containing a mouse over the empty cup | sociability test: preference mouse cup vs empty cup ([4]; WT mice): not significantly altered | sociability ([4]; dose-response study, 30 mg/kg): did not impair sociability | social discrimination: novel vs familiar mouse ([4]; dose-response study, APP^Lond/Swe+ mice, 3 mg/kg): showed a significant preference for a novel mouse over a familiar one | Y-maze total arm entries ([5]; WT and APP^Lond/Swe+ mice, 10 mg/kg/d, chronic daily dosing study): not different among the four groups | Y-maze spontaneous alternation ([5]; dose-response study, WT and APP^Lond/Swe+ mice, 30 mg/kg): showed impaired spontaneous alternation behavior | Y-maze spontaneous alternation ([5]; dose-response study, WT mice, 30 mg/kg): showed impaired alternation behavior | Y-maze spontaneous alternation ([5]; dose-response study, WT mice, 3 and 10 mg/kg): did not affect their performance | Y-maze total arm entries ([5]; dose-response study, all groups): not different among groups | effects on intracellular Ca2+ compared with DKR-1051 ([6]; 100 µM): weaker than the effects of DKR-1051 | effect on calcium response induced by DKR-1051 (100 µM) ([6]; SAS-0132 applied before DKR-1051, lower concentrations (0.1-30 µM)): significantly attenuated the DKR-0151-induced calcium response | calcium response ([6]; 100 µM): significant increases in intracellular Ca^2+ | calcium response ([6]; concentrations up to 30 µM): fails to produce a significant calcium response | intracellular Aβ immunoreactivity (cortex, hippocampus, amygdala) (Aβ): does not affect levels of intracellular Aβ | soluble and insoluble Aβ40 and Aβ42 (ELISA) vs vehicle (Aβ): no significant difference | neurodegeneration of VC4 and VC5 neurons vs vehicle ([7]; 200 µM, 5-day treatment, day 5 of adulthood, SC_APP worms, p < 0.01): decreased neurodegeneration | neuroprotection in animals with vem-1 (PGRMC1) knocked-down by RNAi ([7]; 200 µM, SC_APP worms, vem-1 RNAi co-treatment): provided no further neuroprotection | functional classification at Sig2R/PGRMC1 ([7]; from C. elegans data compared with vem-1 null mutations): Sig2R/PGRMC1 antagonists

CC(=O)[C@H]1CC[C@H]2[C@@H]3CCC4=CC(=O)CC[C@]4(C)[C@H]3CC[C@]12C [progesterone]
neurogenic and neuroprotective effects [8]: exerts neurogenic and neuroprotective effects

CCOc1ccc2nc(SCCN3CCOCC3)[nH]c2c1 [afobazole]
neurotoxic microglia stimulation and apoptosis (microglia): reduces neurotoxic microglia stimulation and apoptosis
